Assay results collected from several papers.
Compare with care: the assays were run in different laboratories.
Target: Serine/threonine-protein kinase 4 (STK4, Homo sapiens, UniProt Q13043)
One construct used (Q13043 1-487): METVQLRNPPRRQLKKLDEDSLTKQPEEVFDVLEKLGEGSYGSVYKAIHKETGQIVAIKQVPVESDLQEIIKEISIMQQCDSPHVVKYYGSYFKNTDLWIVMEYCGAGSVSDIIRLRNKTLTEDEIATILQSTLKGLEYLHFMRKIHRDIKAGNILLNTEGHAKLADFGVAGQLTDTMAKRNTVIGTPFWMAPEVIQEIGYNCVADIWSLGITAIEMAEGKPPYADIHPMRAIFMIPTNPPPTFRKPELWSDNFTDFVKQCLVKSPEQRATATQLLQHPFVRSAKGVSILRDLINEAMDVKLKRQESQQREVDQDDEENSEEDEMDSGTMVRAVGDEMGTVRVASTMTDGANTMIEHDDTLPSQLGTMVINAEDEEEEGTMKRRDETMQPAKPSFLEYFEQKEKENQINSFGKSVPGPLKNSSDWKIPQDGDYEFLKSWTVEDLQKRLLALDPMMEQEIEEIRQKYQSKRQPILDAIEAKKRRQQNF

test | conditions | measurement | value | SMILES
binding, competition with immobilised ligand | 1 µM | remaining binding | 100% | COc1ccc2[nH]c3c4[nH]c5ccc(OC)cc5c4c4c(c3c2c1)C(=O)NC4=O
enzyme activity, inhibitor | 1 µM | inhibition | 78% | CO[C@@H]1[C@H](N(C)C(=O)c2ccccc2)C[C@H]2O[C@]1(C)n1c3ccccc3c3c4c(c5c6ccccc6n2c5c31)C(=O)NC4
binding, competition with immobilised ligand | 0.5 µM | remaining binding | 95% | CCCCC(=O)Nc1ccc(-c2ccc3ncn(CCC)c(=O)c3c2)cn1
binding, competition with immobilised ligand | 1 µM | remaining binding | 96% | CN1CCN(C(=O)c2ccc(NC(=O)Nc3ccc(N(C)c4ccnc(Nc5ccc(CS(C)(=O)=O)cc5)n4)cc3)cc2)CC1
enzyme activity, inhibitor | 0.1 µM | inhibition | -0.517% | Cc1cc(O)c(-c2ccc([C@@H](C)CN(C)C)cc2)c2c1[nH]c(=O)c1sccc12
enzyme activity, inhibitor | 0.2 µM | inhibition | 54.5% | C#Cc1cc(-c2cc(Nc3nc(N[C@@H](C)c4ccc(F)cn4)ncc3Cl)n[nH]2)ccc1C=O
enzyme activity, inhibitor | 1 µM | inhibition | 0% | C=CC(=O)N1CCC([C@@H]2CCNc3c(C(N)=O)c(-c4ccc(Oc5ccccc5)cc4)nn32)CC1
cell-free assay | 0.1 µM | remaining signal | 100% | C1=C/COCc2cc(ccc2OCCN2CCCC2)Nc2nccc(n2)-c2cccc(c2)COC/1
binding | 1 µM | remaining binding | 111% | COc1ccc2oc(-c3ccc4nc(N)oc4c3)c/c(=N\c3ccccc3NC(=O)CCN)c2c1
